Measurements from ChEMBL document CHEMBL4393742, “Structure-activity analysis of peptidic Chlamydia HtrA inhibitors” (Bioorg Med Chem, 2019).
Calls of active or inactive are those of the source. The calls are words filed in the database; no cut-off is given here. Square brackets hold non-standard residues; d marks the D form. Peptide text beside a SMILES is read from it. * marks the point of attachment. ξ: configuration not given here. Boc = CC(C)(C)OC(=O)*; ξV = CC(C)C(N)C(=O)O

What was measured:
[1] = test system: Chlamydia trachomatis 434/Bu; experiment: (§1) Potency index, ratio of JO146 IC50 to compound IC50 for inhibition of recombinant chlamydia trachomatis serovar L2 434/Bu/ATCC VR-902B HtrA expressed in Escherichia coli BL21(DE3) using MeOCoum-ENLHLPLPIIF-NH-DNP as fluorescent mimotope preincubated for 20 mins followed by mimotope addition in presence of fluorophore 7-methoxycoumarin-4-acetic acid by plate reader based fluorescence assay
Chlamydia trachomatis [2] = experiment: (§2) Antibacterial activity against Chlamydia trachomatis D/UW-3/Cx strain infected in mouse McCoy cells assessed as inclusion forming units at 100 uM treated 16 hrs post infection measured at 44 hrs post-infection by Evan's blue staining based-confocal microscopic analysis (reference value: 62 +/- 8.5 10^5U/mL); type: functional
[3] = as §1, with “Inhibition” for “Potency index, ratio of JO146 IC50 to compound IC50 for inhibition”; set-up: species or system Chlamydia trachomatis 434/Bu
Neutrophil elastase = molecular target: T1, Neutrophil elastase (Homo sapiens, UniProt P08246); experiment: Inhibition of human neutrophil elastase using AAPV-pNA as substrate preincubated for 15 mins followed by substrate addition and measured every 15 secs for 5 mins
T1 sequence (P08246 whole entry): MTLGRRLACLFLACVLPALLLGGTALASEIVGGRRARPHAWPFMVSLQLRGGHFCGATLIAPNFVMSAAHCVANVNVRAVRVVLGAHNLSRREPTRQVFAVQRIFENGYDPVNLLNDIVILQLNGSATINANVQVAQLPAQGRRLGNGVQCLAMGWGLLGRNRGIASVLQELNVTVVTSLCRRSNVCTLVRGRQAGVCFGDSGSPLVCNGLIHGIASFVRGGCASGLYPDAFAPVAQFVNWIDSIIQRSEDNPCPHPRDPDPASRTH
How it was run: (§3)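 Enzyme and inhibitor (in DMSO) were preincubated at 37 °C for 15 min in 0.10 M Tris-HCl, pH 8.1, with 0.02 M CaCl₂. The pNA substrate was added to start the reaction. A405 was monitored every 15 s over 5 min at 37 °C. Runs were in triplicate, and inhibition was expressed as percent enzyme activity remaining.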

Trypsin = Trypsin (Homo sapiens, UniProt P07477+P07478+P35030); experiment: Inhibition of human trypsin using Nalpha-benzoyl-DL-R-pNA as substrate preincubated for 15 mins followed by substrate addition and measured every 15 secs for 5 mins; type: protein assay; how it was run: as §3
[4] = Inhibition of bovine pancreas chymotrypsin using AAPF-pNA as substrate preincubated for 15 mins followed by substrate addition and measured every 15 secs for 5 mins; set-up: species or system Bos taurus; how it was run: as §3
[5] = Inhibition of chlamydia trachomatis HtrA using MCA-ENLHLPLPIIF-DNP as substrate by FRET or pNA assay
How it was run: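 Recombinant CtHtrA at 0.5 mg/mL stock, preincubated with inhibitor in DMSO in 50 mM Tris/20 mM MgCl2, pH 7.0, for 20 min at 37 °C. Reaction started with quenched fluorescent peptide (methoxycoumarin fluorophore, DNP quencher; 1 mg/mL stock in 50% isopropanol). Fluorescence read immediately at ex 340/em 405 nm over 50 cycles.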

Chlamydia pecorum [6] = experiment: as §2, with “pecorum IPA ATCC VR629” for “trachomatis D/UW-3/Cx strain”, “342.55646” for “62”, “6.53872” for “8.5”; type: functional
Chlamydia pecorum [7] = experiment: Antibacterial activity against Chlamydia pecorum IPA ATCC VR629 infected in mouse McCoy cells assessed as reduction in inclusion forming units at 100 uM treated 16 hrs post infection measured at 44 hrs post-infection by Evan's blue staining based-confocal microscopic analysis (reference value: 342.55646 +/- 6.53872 10^5U/mL); type: functional
[8] = test system: Chlamydia trachomatis 434/Bu; experiment: Activation of recombinant chlamydia trachomatis serovar L2 434/Bu/ATCC VR-902B HtrA expressed in Escherichia coli BL21(DE3) using MeOCoum-ENLHLPLPIIF-NH-DNP as fluorescent mimotope at <50 uM preincubated for 20 mins followed by mimotope addition in presence of fluorophore 7-methoxycoumarin-4-acetic acid by plate reader based fluorescence assay
Chlamydia trachomatis [9] = experiment: as §2, with “trachomatis D/UW-3/Cx infected in” for “trachomatis D/UW-3/Cx strain infected in”, “assessed as reduction in inclusion forming” for “assessed as inclusion forming”; type: functional

## CC(C)C(NC(=O)[C@@H]1CCCN1C(=O)[C@@H](NC(=O)OC(C)(C)C)C(C)C)C(=O)N(C)C1CC1 (stereo not given in full)
[1]
  Ratio IC50: inactive
Chlamydia trachomatis [2]
  Activity: 8.3844 ×10⁵ U/mL
[3]
  IC50: > 500 µM

## CCCC(NC(=O)[C@@H]1CCCN1C(=O)[C@@H](NC(=O)OC(C)(C)C)C(C)C)C(=O)c1nccs1 (stereo not given in full)
[1]
  Ratio IC50: inactive
Neutrophil elastase
  IC50: > 150 µM
Trypsin
  IC50: > 500 µM
[4]
  IC50: > 500 µM
[3]
  IC50: > 500 µM

## CC(C)C(NC(=O)[C@@H]1CCCN1C(=O)[C@H](C)NC(=O)OC(C)(C)C)P(=O)(Oc1ccccc1)Oc1ccccc1 (stereo not given in full)
[5]
  IC50: 47.2 µM

## CC(C)C(NC(=O)[C@@H]1CCCN1C(=O)[C@@H](NC(=O)OC(C)(C)C)C(C)C)C(=O)C(N)=O (stereo not given in full)
[1]
  Ratio IC50: inactive
Chlamydia trachomatis [2]
  Activity: 29.07 ×10⁵ U/mL
[3]
  IC50: > 500 µM

## CC(C)C(NC(=O)[C@@H]1CCCN1C(=O)[C@@H](NC(=O)OC(C)(C)C)C(C)C)C(=O)N(C)C (stereo partly drawn) (Boc-Val-Pro-[ξV]-NMe2)
[1]
  Ratio IC50: inactive
Chlamydia trachomatis [2]
  Activity: 30.9343 ×10⁵ U/mL
[3]
  IC50: > 500 µM

## CC(C)C(NC(=O)[C@@H]1CCCN1C(=O)[C@@H](NC(=O)OC(C)(C)C)C(C)C)P(=O)(Oc1ccccc1)Oc1ccccc1 (stereo not given in full)
Neutrophil elastase
  IC50: 0.83 µM
Trypsin
  IC50: > 500 µM
[4]
  IC50: > 500 µM
Chlamydia trachomatis [2]
  Activity: 0.00434 ×10⁵ U/mL
[3]
  IC50: 13 to 351 µM
[5]
  IC50: 12.5 µM

## CC(C)C(NC(=O)[C@@H]1CCCN1C(=O)[C@@H](NC(=O)OC(C)(C)C)C(C)C)C(=O)c1nc2ccccc2s1 (mixture of isomers)
[1]
  Ratio IC50: 1.06
Neutrophil elastase
  IC50: 2.6 µM
Trypsin
  IC50: > 500 µM
[4]
  IC50: > 500 µM
Chlamydia trachomatis [2]
  Activity: 2.539 ×10⁵ U/mL
[3]
  IC50: 321 µM
Chlamydia pecorum [6]
  Activity: 0.04744 ×10⁵ U/mL
Chlamydia pecorum [7]
  Activity: 4 log10CFU

## C=CCN(C)C(=O)C(NC(=O)[C@@H]1CCCN1C(=O)[C@@H](NC(=O)OC(C)(C)C)C(C)C)C(C)C (stereo not given in full)
[1]
  Ratio IC50: inactive
Chlamydia trachomatis [2]
  Activity: 36.2553 ×10⁵ U/mL
[3]
  IC50: > 500 µM

## CCN(C)C(=O)C(NC(=O)[C@@H]1CCCN1C(=O)[C@@H](NC(=O)OC(C)(C)C)C(C)C)C(C)C (stereo not given in full)
[1]
  Ratio IC50: inactive
Chlamydia trachomatis [2]
  Activity: 34.5497 ×10⁵ U/mL
[3]
  IC50: > 500 µM

## CC[C@H](C)[C@H](NC(=O)OC(C)(C)C)C(=O)N1CCC[C@H]1C(=O)NC(C(C)C)P(=O)(Oc1ccccc1)Oc1ccccc1 (mixture of isomers)
[1]
  Ratio IC50: 14.3
Neutrophil elastase
  IC50: 0.4 µM
Trypsin
  IC50: > 500 µM
[4]
  IC50: > 500 µM
Chlamydia trachomatis [2]
  Activity: 0.5089 ×10⁵ U/mL
[3]
  IC50: 25 µM
Chlamydia pecorum [6]
  Activity: 10.8851 ×10⁵ U/mL

## CCC(C)C(NC(=O)[C@@H]1CCCN1C(=O)[C@@H](NC(=O)OC(C)(C)C)C(C)(C)C)P(=O)(Oc1ccccc1)Oc1ccccc1 (mixture of isomers)
[1]
  Ratio IC50: inactive
Neutrophil elastase
  IC50: 2.35 µM
Trypsin
  IC50: > 500 µM
[4]
  IC50: 0.53 µM
Chlamydia trachomatis [2]
  Activity: 0.1099 ×10⁵ U/mL
[3]
  IC50: > 500 µM
Chlamydia pecorum [6]
  Activity: 0.2042 ×10⁵ U/mL

## CC(C)C(CO)NC(=O)[C@@H]1CCCN1C(=O)[C@@H](NC(=O)OC(C)(C)C)C(C)C (mixture of isomers)
[1]
  Ratio IC50: inactive
Chlamydia trachomatis [2]
  Activity: 34.6007 ×10⁵ U/mL
[3]
  IC50: > 500 µM

## CCC(C)C(NC(=O)[C@@H]1CCCN1C(=O)[C@@H](NC(=O)OC(C)(C)C)[C@@H](C)CC)P(=O)(Oc1ccccc1)Oc1ccccc1 (mixture of isomers)
Neutrophil elastase
  IC50: 0.84 µM
Trypsin
  IC50: > 500 µM
[4]
  IC50: 1.28 µM
Chlamydia trachomatis [2]
  Activity: 0.1134 ×10⁵ U/mL
[3]
  IC50: 86 µM
Chlamydia pecorum [6]
  Activity: 0.3958 ×10⁵ U/mL

## CCC(C)C(NC(=O)[C@@H]1CCCN1C(=O)[C@@H](NC(=O)OC(C)(C)C)C(C)C)P(=O)(Oc1ccccc1)Oc1ccccc1 (mixture of isomers)
[1]
  Ratio IC50: 20
Neutrophil elastase
  IC50: 0.36 µM
Trypsin
  IC50: > 500 µM
[4]
  IC50: 38.5 µM
Chlamydia trachomatis [2]
  Activity: 0.09231 ×10⁵ U/mL
[3]
  IC50: 18.4 µM
Chlamydia pecorum [6]
  Activity: 43.9246 ×10⁵ U/mL

## CC(C)C(NC(=O)[C@@H]1CCCN1C(=O)[C@@H](NC(=O)OC(C)(C)C)C(C)C)C(=O)C(=O)C1CC1 (mixture of isomers)
[1]
  Ratio IC50: inactive
Trypsin
  IC50: > 500 µM
[4]
  IC50: > 500 µM
Chlamydia trachomatis [2]
  Activity: 55.0347 ×10⁵ U/mL
[3]
  IC50: > 500 µM

## CCC[C@H](NC(=O)OC(C)(C)C)C(=O)N1CCC[C@H]1C(=O)NC(C(C)C)P(=O)(Oc1ccccc1)Oc1ccccc1 (mixture of isomers)
Neutrophil elastase
  IC50: 0.45 µM
Trypsin
  IC50: > 500 µM
[4]
  IC50: > 500 µM
Chlamydia trachomatis [2]
  Activity: 17.0963 ×10⁵ U/mL
[3]
  IC50: 56 µM
Chlamydia pecorum [6]
  Activity: 219.8 ×10⁵ U/mL

## CCC(C)C(NC(=O)[C@@H]1CCCN1C(=O)[C@@H](NC(=O)OC(C)(C)C)C(C)(C)C)C(=O)c1nc2ccccc2s1 (mixture of isomers)
[1]
  Ratio IC50: inactive
Neutrophil elastase
  IC50: 4.83 µM
Trypsin
  IC50: > 500 µM
[4]
  IC50: > 500 µM
Chlamydia trachomatis [2]
  Activity: 2.829 ×10⁵ U/mL
[3]
  IC50: > 500 µM
Chlamydia pecorum [6]
  Activity: 0.2193 ×10⁵ U/mL

## CCCC(NC(=O)[C@@H]1CCCN1C(=O)[C@@H](NC(=O)OC(C)(C)C)C(C)C)P(=O)(Oc1ccccc1)Oc1ccccc1 (mixture of isomers)
[1]
  Ratio IC50: inactive
Neutrophil elastase
  IC50: 0.68 µM
Trypsin
  IC50: > 500 µM
[4]
  IC50: > 500 µM
Chlamydia trachomatis [2]
  Activity: 1.49 ×10⁵ U/mL
[3]
  IC50: > 500 µM
Chlamydia pecorum [6]
  Activity: 0.4583 ×10⁵ U/mL

## CC(C)[C@H](NC(=O)OC(C)(C)C)C(=O)N1CCC[C@H]1C(=O)NC(C(C)(C)C)P(=O)(Oc1ccccc1)Oc1ccccc1 (mixture of isomers)
[1]
  Ratio IC50: inactive
Neutrophil elastase
  IC50: > 500 µM
Trypsin
  IC50: > 500 µM
[4]
  IC50: > 500 µM
Chlamydia trachomatis [2]
  Activity: 0.217 ×10⁵ U/mL
[3]
  IC50: > 500 µM
Chlamydia pecorum [6]
  Activity: 5.344 ×10⁵ U/mL

## CC(C)C(NC(=O)[C@@H]1CCCN1C(=O)[C@@H](NC(=O)OC(C)(C)C)C(C)(C)C)P(=O)(Oc1ccccc1)Oc1ccccc1 (mixture of isomers)
[1]
  Ratio IC50: 33.3
Neutrophil elastase
  IC50: 0.68 µM
Trypsin
  IC50: > 500 µM
[4]
  IC50: > 500 µM
Chlamydia trachomatis [2]
  Activity: 0.01548 ×10⁵ U/mL
[3]
  IC50: 9.3 µM
Chlamydia pecorum [6]
  Activity: 0.03388 ×10⁵ U/mL

## CCC(=O)C(=O)C(NC(=O)[C@@H]1CCCN1C(=O)[C@@H](NC(=O)OC(C)(C)C)C(C)C)C(C)C (mixture of isomers)
[1]
  Ratio IC50: inactive
Neutrophil elastase
  IC50: 4.71 µM
Trypsin
  IC50: > 500 µM
[4]
  IC50: > 500 µM
Chlamydia trachomatis [2]
  Activity: 57 ×10⁵ U/mL
[3]
  IC50: > 500 µM
Chlamydia pecorum [6]
  Activity: 351 ×10⁵ U/mL

## CC(=O)C(=O)C(NC(=O)[C@@H]1CCCN1C(=O)[C@@H](NC(=O)OC(C)(C)C)C(C)C)C(C)C (mixture of isomers)
[1]
  Ratio IC50: inactive
Neutrophil elastase
  IC50: 1.35 µM
Trypsin
  IC50: > 500 µM
[4]
  IC50: > 500 µM
Chlamydia trachomatis [2]
  Activity: 86 ×10⁵ U/mL
[3]
  IC50: > 500 µM

## CC(C)C(NC(=O)[C@@H]1CCCN1C(=O)[C@@H](NC(=O)OC(C)(C)C)C(C)C)C(=O)c1nccs1 (mixture of isomers)
[1]
  Ratio IC50: inactive
Chlamydia trachomatis [2]
  Activity: 33.1 ×10⁵ U/mL
[3]
  IC50: > 500 µM
Chlamydia pecorum [6]
  Activity: 1.983 ×10⁵ U/mL

## CC(C)C(NC(=O)[C@@H]1CCCN1C(=O)[C@@H](NC(=O)OC(C)(C)C)C(C)C)B(O)O (stereo not given in full)
Chlamydia trachomatis [2]
  Activity: 0.09939 ×10⁵ U/mL
[3]
  IC50: > 500 µM
[8]
  Activity: Active
Chlamydia trachomatis [9]
  Activity: 3 log10CFU
